# Screens deposited in PubChem by Johns Hopkins Ion Channel Center.
# TRPC4 PAM – TRPC4 (mouse) allosteric potentiation; Q9QUQ5; HEK293 TRPC4beta/mu-opioid, DAMGO EC20, Fluo-4 Ca2+ flux; active compounds read high; B-score at 10 µM; actives 0.42% (n = 310,000);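 active = B-score of calcium response area above 5 SD of library B-scores, with initial fluorescence ratio within 5 SD of library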;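 note: B-score of integrated fluorescence ratio over time as area under calcium response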
# TRPC6 act – activators of mouse TRPC6 channel. Q61143. HEK293-TRPC6 membrane potential dye fluorescence; active compounds read high. B-score at 10 µM. AID 2550. actives 0.13% (n = 310,000);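 active = B-score of the integrated fluorescence ratio above library mean plus 3 SD, and starting fluorescence ratio within library mean plus 5 SD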;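 note: higher score means more depolarization so channel activation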
# TRPC6 inhibitor – inhibitors of mouse TRPC6 channel | Q61143 | HEK293-TRPC6, membrane potential dye, ACh-evoked depolarization; active compounds read low | B-score at 10 µM | actives 1.1% (n = 310,000) | AID 2553;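 active = B-score under library mean minus 3 SD, initial fluorescence not abnormally high, positive integrated signal ratio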;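 note: B-score derived from integrated fluorescence ratio over the kinetic read; more negative B-score means stronger inhibition of depolarization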
# TRPC4 block – inhibitors of mouse TRPC4 channel; Q9QUQ5; HEK293 TRPC4beta/mu-opioid, DAMGO-evoked Fluo4 calcium flux; active compounds read low; B-score at 10 µM; actives 0.39% (n = 300,000);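 active = B-score over 3 SD under the library average, no early fluorescence shift, positive overall ratio signal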
#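 material = TRPC4beta/mu-opioid receptor HEK293 cell line | probe or stimulus = sequential submaximal and maximal DAMGO stimulation | compound dosing = one concentration per compound | measured by = Fluo4 Ca2+ flux fluorescence | evaluation = integrated fluorescence ratio relative to baseline, converted to per-well B score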
# TRPC4 act – activators of mouse TRPC4 channel | Q9QUQ5 | HEK293 TRPC4beta/mu-opioid, Fluo4 calcium fluorescence; active compounds read high | B-score at 10 µM | actives 0.49% (n = 310,000);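 active = B-score above 5 SD of library B-scores, and initial fluorescence ratio not above library mean plus 5 SD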;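 note: positive B-score marks a calcium rise read as TRPC4 activation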
#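 Technique: kinetic Fluo4 calcium fluorescence; Test system: TRPC4beta and mu-opioid receptor HEK293 stable cells; Measure: B-scored integrated calcium fluorescence ratio; Benchmarks: low control buffer alone, high control maximal DAMGO; Schedule: 45 min room-temperature Fluo4 loading, 110 s read.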
# TRPC4 spec 2 – second check of whether TRPC6 inhibitors also affect mouse TRPC4. HEK293 TRPC4/MOR, membrane potential dye fluorescence; channel activated by saturating DAMGO dose. inhibition, % at 10 µM. actives 42% (n = 920). shares compounds with TRPC6 inhibitor;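 active = compounds whose fluorescence signal differed from control wells by over 3 SD, either direction, in both duplicate plates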
# TRPC4 spec – mouse TRPC4 off-target activity of TRPC6 inhibitors | shares compounds with TRPC6 inhibitor | actives 61% (n = 920) | activity change, negative = inhibition, % at 10 µM | HEK293 TRPC4/mu-opioid, membrane potential fluorescence;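 active = rise or fall in signal beyond 3 SD of buffer-only wells in both replicate plates, either sign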;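 note: integrated kinetic ratio of fluorescence range over baseline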
# HEK293 MPD ctr 2-1 – parental HEK293 nonspecific activity of TRPC6 inhibitors, second screen | shares compounds with TRPC6 inhibitor | parental HEK293 membrane potential dye fluorescence; maximal acetylcholine challenge after compound addition | signal change vs control, % at 10 µM | actives 31% (n = 920);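 active = membrane potential signal moving either way by over 3 SD of the maximum-effect control, in both duplicate plates, meaning non-specific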
# HEK293 MPD ctr-1 – counter-screen for TRPC6 inhibitors: effect in parental HEK293 cells; shares compounds with TRPC6 inhibitor; parental HEK293 membrane potential dye fluorescence; membrane potential signal change, % at 10 µM; actives 60% (n = 920); AID 2780;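 active = membrane potential signal shifting up or down by more than 3 SD of buffer-only wells, on both duplicate plates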
# HEK293 MPD ctr-2 – checks TRPC6 modulator effects in parental HEK293 cells. shares compounds with TRPC6 inhibitor. membrane potential dye fluorescence. membrane potential signal change, % at 10 µM. actives 51% (n = 2,400);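 active = membrane potential signal moves up or down beyond 5 SD from buffer-only wells, on both duplicate plates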
# HEK293 MPD ctr 2-2 – parental HEK293 nonspecific activity of TRPC6 modulators, second screen. shares compounds with TRPC6 inhibitor. membrane potential dye fluorescence; after compound, maximal acetylcholine stimulation. inhibition, % at 10 µM. actives 14% (n = 2,400);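 active = membrane potential signal drops by more than 5 SD from the mean control signal, in both duplicate plates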;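 note: plate controls were acetylcholine ECmax control wells for no effect and buffer only wells for full effect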
# TRPC4 ctr mod – mouse TRPC4 off-target activity of TRPC6 modulators; percent change from control (negative = decrease, positive = increase), % at 10 µM; actives 69% (n = 2,400); HEK293 TRPC4/mu-opioid, membrane potential fluorescence; shares compounds with TRPC6 inhibitor;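 active = membrane potential signal moved up or down beyond 5 SD of buffer control wells, in both duplicate plates, actives on both sides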;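 note: plate controls were assay buffer wells for no effect and DAMGO maximal-effect wells for full effect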
# TRPC4 ctr inh 2 – second check of whether TRPC6 modulators also affect mouse TRPC4; shares compounds with TRPC6 inhibitor; HEK293 TRPC4/mu-opioid, membrane potential dye fluorescence; stimulated with maximal-effect DAMGO; inhibition, % at 10 µM; actives 55% (n = 2,400);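 active = drop in membrane potential signal beyond 5 SD of the control wells in both duplicate plates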;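 note: TRPC4 counter screen for TRPC6 hits run under conditions tuned for TRPC6 not TRPC4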
# TRPC6 block conf – confirmation of mouse TRPC6 inhibitors; shares compounds with TRPC6 inhibitor; HEK293-TRPC6, membrane potential dye, ACh-evoked depolarization; inhibition, % at 10 µM; actives 43% (n = 3,300); AID 488960;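 active = fluorescence ratio falls more than 5 SD below the full-stimulation control mean, in both duplicate runs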;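 note: integrated fluorescence ratio of peak minus minimum over baseline after agonist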
# TRPC6 act conf – confirmation of mouse TRPC6 activators | shares compounds with TRPC6 inhibitor | HEK293-TRPC6 membrane potential dye fluorescence, FDSS | activation, % at 10 µM | actives 11% (n = 2,800);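 active = ratio signal rise beyond 5 SD above unstimulated control wells' mean, seen in both duplicate runs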;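 note: plate controls were buffer EC0 wells for no effect and acetylcholine ECmax response for full effect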
# * = called active by the depositor; i = inactive; . = no result shown. The list is not random: actives were taken first. Their share in the collection is about 2.3%.
SMILES,TRPC4 PAM,TRPC6 act,TRPC6 inhibitor,TRPC4 block,TRPC4 act,HEK293 MPD ctr-2,HEK293 MPD ctr 2-2,TRPC4 ctr mod,TRPC4 ctr inh 2,TRPC6 block conf,others
CCN(CC)S(=O)(=O)c1ccc(N2CCCCC2)c(NC(=O)c2ccncc2)c1,i,i,-6.6*,i,i,.,.,.,.,i,TRPC4 spec 2=i;TRPC4 spec=10%*;HEK293 MPD ctr 2-1=i;HEK293 MPD ctr-1=6.7%*
O=Cc1cc(N=Nc2cccc(C(=O)O)c2)ccc1O,i,i,i,i,i,.,.,.,.,.,
S=C(NCc1ccc(Cl)cc1)N1CCN(c2ccccn2)CC1,i,i,i,i,i,.,.,.,.,.,
CC1CCN(CC(O)CN2c3ccccc3Sc3ccccc32)CC1 (stereo not given),i,i,-6.7*,i,i,.,.,.,.,i,TRPC4 spec 2=66%*;TRPC4 spec=1.4%*;HEK293 MPD ctr 2-1=i;HEK293 MPD ctr-1=i;TRPC6 act conf=i
COc1cc(CNCCc2ccc(S(N)(=O)=O)cc2)ccc1OCC(=O)NC1CCCCC1,i,12*,-12*,i,47*,i,i,i,i,i,TRPC6 act conf=i
COc1ccc(-c2cnnn2-c2ccc([N+](=O)[O-])cc2)cc1,i,i,i,i,i,.,.,.,.,.,
COc1ccc2c(c1)CCCN2C(N)=Nc1ccc(Cl)cc1,i,i,-6.5*,i,i,114%*,i,16%*,69%*,i,
Cc1ccc(N2CC(C(=O)Nc3ccc(S(=O)(=O)N4CCOCC4)cc3)CC2=O)cc1Cl (stereo not given),i,i,i,i,i,.,.,.,.,.,
CC(C)OC(=O)CC1C(=O)NCCN1C(=S)NC(=O)c1cccs1 (stereo not given),i,i,i,i,i,.,.,.,.,.,
COc1ccc(Cl)cc1S(=O)(=O)Nc1ccc2c(c1)n(C)c(=O)n2C,i,i,i,i,i,.,.,.,.,.,
Cc1ccccc1N(C(=O)c1snc(C(N)=O)c1N)C(C(=O)NCC1CCCO1)c1ccc(N(C)C)cc1 (stereo not given),i,i,i,i,i,.,.,.,.,.,
CC(C)C[C@H](NC(=O)c1[nH]cnc1C(=O)N[C@@H](C)C(=O)OCc1ccccc1)C(=O)OC(C)(C)C,i,i,-5.8*,i,i,i,i,i,i,i,TRPC6 act conf=i
CN(Cc1cccc(Cl)c1)C(=O)C1CCN(C(=O)Nc2ccccc2)CC1,i,i,i,i,i,.,.,.,.,.,
CC1CCCN(C(=O)c2ccc3c(c2NCCO)C(=O)c2ccccc2C3=O)C1 (stereo not given),i,i,-5.9*,i,i,-235%*,i,-36%*,68%*,49%*,TRPC6 act conf=i
